From PubChem
Sampled rows, rich in hits. Any-hit rate of the full collection: about 2.5%.
Platelet DG rel: modulates dense granule release in human platelets; human platelet-rich plasma, SFLLRN dense granule ATP release, luminescence; inhibition, %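 (compounds screened at 7.5 µM in platelet-rich plasma)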; 0.22% of 300,000 active; AID 1663;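 active means mean replicate score, as percent of positive control, at or above 50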
TRPC4 potent: TRPC4 (mouse) allosteric potentiation | 0.42% of 310,000 active | B-score at 10 µM | HEK293 TRPC4beta/mu-opioid, DAMGO EC20, Fluo-4 Ca2+ flux; active compounds read high | Q9QUQ5 | AID 2227;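 active means B-score of calcium response area above 5 SD of library B-scores, with initial fluorescence ratio within 5 SD of library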
Target sequence (Q9QUQ5 whole entry, looked up): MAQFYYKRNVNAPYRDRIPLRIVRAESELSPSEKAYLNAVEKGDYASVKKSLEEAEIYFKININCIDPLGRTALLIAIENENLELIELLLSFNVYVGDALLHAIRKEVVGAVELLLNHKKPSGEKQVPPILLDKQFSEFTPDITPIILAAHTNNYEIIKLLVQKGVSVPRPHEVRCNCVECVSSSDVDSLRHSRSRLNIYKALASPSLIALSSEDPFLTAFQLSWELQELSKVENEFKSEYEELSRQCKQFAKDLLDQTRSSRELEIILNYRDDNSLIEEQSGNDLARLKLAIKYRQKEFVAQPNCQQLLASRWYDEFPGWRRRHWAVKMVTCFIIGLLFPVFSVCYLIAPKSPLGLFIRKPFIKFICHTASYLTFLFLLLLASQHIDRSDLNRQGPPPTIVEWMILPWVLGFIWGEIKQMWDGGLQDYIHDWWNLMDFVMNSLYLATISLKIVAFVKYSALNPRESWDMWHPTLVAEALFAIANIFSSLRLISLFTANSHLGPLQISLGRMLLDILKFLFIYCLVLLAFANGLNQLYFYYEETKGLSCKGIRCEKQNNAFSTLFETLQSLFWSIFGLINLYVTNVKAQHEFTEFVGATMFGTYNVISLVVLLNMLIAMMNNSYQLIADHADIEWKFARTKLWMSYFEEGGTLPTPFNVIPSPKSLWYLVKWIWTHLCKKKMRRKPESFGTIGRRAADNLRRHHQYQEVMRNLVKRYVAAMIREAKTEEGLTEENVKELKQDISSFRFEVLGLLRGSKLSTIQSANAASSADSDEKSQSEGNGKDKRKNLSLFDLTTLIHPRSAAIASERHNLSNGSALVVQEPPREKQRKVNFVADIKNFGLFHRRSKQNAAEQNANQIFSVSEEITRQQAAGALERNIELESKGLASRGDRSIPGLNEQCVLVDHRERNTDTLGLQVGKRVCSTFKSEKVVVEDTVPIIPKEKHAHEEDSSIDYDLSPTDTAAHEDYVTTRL
TRPC6 activator: activators of mouse TRPC6 channel; Q61143; HEK293-TRPC6 membrane potential dye fluorescence; active compounds read high; B-score at 10 µM; 0.13% of 310,000 active; AID 2550;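 active means B-score of the integrated fluorescence ratio above library mean plus 3 SD, and starting fluorescence ratio within library mean plus 5 SD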;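 further: higher score means more depolarization so channel activation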
TRPC4 act: activators of mouse TRPC4 channel; HEK293 TRPC4beta/mu-opioid, Fluo4 calcium fluorescence; active compounds read high; B-score at 10 µM; 0.49% of 310,000 active; AID 2237;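 active means B-score above 5 SD of library B-scores, and initial fluorescence ratio not above library mean plus 5 SD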;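 further: positive B-score marks a calcium rise read as TRPC4 activation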
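Material: TRPC4beta and mu-opioid receptor HEK293 stable cells | Incubation: 45 min room-temperature Fluo4 loading, 110 s read | Detection: Kinetic Fluo4 calcium fluorescence | Measure: Integrated baseline-normalised fluorescence ratio, converted to per-well B score | Benchmarks: Low control buffer alone, high control maximal DAMGO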
TRPC4 inh: inhibitors of mouse TRPC4 channel; Q9QUQ5; HEK293 TRPC4beta/mu-opioid, DAMGO-evoked Fluo4 calcium flux; active compounds read low; B-score at 10 µM; 0.39% of 300,000 active;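 active means B-score over 3 SD under the library average, no early fluorescence shift, positive overall ratio signal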
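System: stable TRPC4beta/mu-opioid receptor HEK293 cells; Dosing: single-point compound dosing; Measured by: Fluo4 Ca2+ flux fluorescence; Read-out basis: per-well B score of integrated baseline-normalized Fluo4 ratio.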
TRPC6 inhibitor: inhibitors of mouse TRPC6 channel | Q61143 | HEK293-TRPC6, membrane potential dye, ACh-evoked depolarization; active compounds read low | B-score at 10 µM | 1.1% of 310,000 active | AID 2553;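 active means B-score under library mean minus 3 SD, initial fluorescence not abnormally high, positive integrated signal ratio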;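 further: B-score derived from integrated fluorescence ratio over the kinetic read; more negative B-score means stronger inhibition of depolarization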
Each line names hits and unclear results; the compound was inactive in the other large screens.

CC(C)C(=O)Nc1cccc(C(=O)Nc2ccc(S(=O)(=O)N3CCOCC3)cc2)c1	none
O=C(Cc1cccc(F)c1F)NC1CCCN(Cc2ccc(Cl)cc2)C1 (configuration not stated)	TRPC4 act 106
O=[N+]([O-])C1=CC=C2C(=NC3(CCCCC3)N2O)C1=NC1CCCCC1	none
COc1cccc(C(=O)NC2CCCN(C3Cc4ccccc4C3)C2)c1OC (configuration not stated)	TRPC4 act 90
CC(=O)c1ccc(NC(=O)c2ccn[nH]2)cc1	Platelet DG rel 50
CC(Sc1nc2ccccc2s1)C(=O)c1c(N)n(C)c(=O)n(C)c1=O (configuration not stated)	none
Cn1c(-c2ccccc2)cnc1NCc1ccc(F)cc1	TRPC4 inh -7
CCCN1CCC(NC(=O)Nc2ccccc2C(=O)OC)CC1	TRPC4 act 71
CCCCN(CC)CCCNC(=O)c1ccc(CS(=O)(=O)c2c(Cl)cccc2Cl)o1	TRPC4 act 62
Cc1ccc(-n2c(C)cc(C)c(C#N)c2=O)cc1	none
Cc1cc(Br)cc(C)c1OCCCCN(C)C	TRPC4 potent 35
Cc1nn(-c2ccccc2)c(Cl)c1/C=N/NC(=O)c1ccccc1F	none
COc1ccc(C(=O)C2CCCN(Cc3cn[nH]c3-c3ccc(F)cc3)C2)cc1OC (configuration not stated)	TRPC4 act 44
Cc1ccsc1/C=C/C1=Cc2c(sc(NC(=O)CSc3n[nH]c(N)n3)c2C#N)C(C)(C)C1	TRPC4 potent 90
COC(=O)c1ccc(NC(=O)CCN2CCN(Cc3ccccc3)CC2)cc1	TRPC4 potent 27
COC(=O)c1cccc(NC(=O)CCNC(=O)c2ccc([N+](=O)[O-])cc2)c1	none
CN(C)CCCN(C(=O)c1ccc(S(=O)(=O)N(C)C2CCCCC2)cc1)c1nc2ccc(Br)cc2s1	none
O=C(c1ccc(CN2CCOCC2)cc1)N1CCN(c2ccccc2)CC1	TRPC4 inh -6
Cc1nnnn1/C(=C\c1ccccc1)C(=O)OCC(=O)NC1CCCCC1	none
CCCCNC(=O)c1onc(CSc2cc(C)cc(C)c2)c1C(=O)NCCCC	none
CN(/N=C/C=C/c1ccccc1)c1cc(=O)n(C)c(=O)[nH]1	none
Cc1ccc(-n2nnnc2-c2cnoc2-c2cccc(F)c2)cc1	none
C/C(=N\NC(=O)c1cc2ccccc2cc1O)c1ccccn1	TRPC4 act 53
Cc1cc(C)cc(NC(=S)N2CCN(c3ncc(C(F)(F)F)cc3Cl)CC2)c1	TRPC4 act 141
CCONc1ncnc2nonc12	none
O=C(CN(c1cccc([N+](=O)[O-])c1)S(=O)(=O)c1ccccc1)NCc1ccccc1	Platelet DG rel 57
Cc1ccc(-n2c(SCC(=O)O)nc3sc4c(c3c2=O)C(C)CCC4)cc1 (configuration not stated)	TRPC4 potent 11
CCOc1ccc(NC(=O)CSCc2cnn(-c3ccccc3)c2-n2cccc2)cc1	none
CCOc1ccc(C(C(=O)NCC2CCCO2)N(Cc2cccnc2)C(=O)c2snc(C(N)=O)c2N)cc1 (configuration not stated)	TRPC4 inh -6
CN1CCN(c2nc3c(c(=O)n(C)c(=O)n3C)n2Cc2ccccc2)CC1	none
CC1Oc2ccccc2C=C1/C=N/Nc1ccc(C(=O)O)cc1 (configuration not stated)	TRPC4 inh -5
COc1ccc(/C=N/Nc2snc(SC)c2C#N)cc1OC	Platelet DG rel 52
CCCn1c(NCc2ccc(C)o2)nc2ccccc21	TRPC4 inh -6
CCOc1cccc(CN2CCC(CCC(=O)NC3CC3)CC2)c1O	none
Oc1ccc(/C=N/Nc2cccc(Cl)n2)c(O)c1	Platelet DG rel 50
CCc1ccc(OCCOCC(O)CNC2CCCC2)cc1 (configuration not stated)	TRPC4 inh -5 (no result: Platelet DG rel)
CCC1CCCCN1S(=O)(=O)c1ccc(C(=O)Nc2nnc(-c3ccccc3Cl)o2)cc1 (configuration not stated)	TRPC4 act 65
Cc1c(C(=O)N2CCOCC2)c(S(=O)(=O)Nc2cccc(C#N)c2)c(C)n1C	none
CC(=O)Nc1ccc(S(=O)(=O)Nc2nc3ccc(C)cc3s2)cc1	TRPC4 inh -5
Cc1oc(-c2ccc(Cl)cc2)nc1CN1CCC(C(=O)NCC2CCCO2)CC1 (configuration not stated)	none
CCn1cc(CN2CCN(Cc3ccccc3)C(CCO)C2)c2ccccc21 (configuration not stated)	TRPC4 act 58
CCCN(CCC)CCNC(=O)C1c2ccccc2C(=O)N2CCc3ccccc3C12 (configuration not stated)	none
COc1ccc(C(=O)O/N=C(\C)c2nccs2)cc1	none
Cc1csc(SCC(=O)NCc2cccc(Cl)c2)n1	none
CN(CCc1ccccn1)C1CC(=O)N(c2ccc(Cl)cc2)C1=O (configuration not stated)	TRPC4 act 148
CC(C)(Oc1ccc(Cl)cc1)C(=O)O/N=C(\N)c1ccncc1	none
COC(=O)NNC(=S)NCc1ccccc1	none
Brc1ccccc1CN1CCN(Cc2c[nH]c3ccccc23)CC1	TRPC4 inh -6
CN(C)S(=O)(=O)c1cccc(NC(=O)Cc2ccc(-c3ccccc3)cc2)c1	none
Cc1ccc(NC(=O)CN(C)C(=O)CNC(=O)c2sc3ccccc3c2Cl)cc1	TRPC4 potent 149
CC(C)CCNC(=O)C(=O)NCC1OCCCN1S(=O)(=O)c1cccs1 (configuration not stated)	none
O=C(CSc1nnc2c3ccccc3c3ccccc3c2n1)Nc1ccccc1F	Platelet DG rel 55.2
CCOC(=O)N1CCC(N2C(=O)c3ccccc3C2Nc2cc(OC)c(OC)c(OC)c2)CC1 (configuration not stated)	Platelet DG rel 64
CCCC(=O)NC(c1ccccc1)c1ccc2cccnc2c1O (configuration not stated)	TRPC6 inhibitor -5.8
Cc1ccc(S(=O)(=O)/N=C2\SC(CC(=O)Nc3ccc(F)cc3)C(=O)N2c2ccccc2)cc1 (configuration not stated)	none
COc1ccc2c(C)cc(N3CCCCCC3)nc2c1	TRPC4 inh -10
CCOC(=O)Cn1c(=O)c2c(nc(Br)n2Cc2ccc(Cl)cc2)n(C)c1=O	none
Cc1cc(N2CCC(C)CC2)nc(-c2ccccc2O)n1	none
CCOC(=O)c1cnc2cc(-c3ccc(Cl)cc3)nn2c1N	none
CCOC(=O)c1c(NC(=O)COC(=O)c2ccccn2)sc(C(=O)N(C)C)c1C	none
Clc1cc(Br)ccc1OCCn1ccnc1	TRPC4 act 84, TRPC4 inh -6
COc1ccccc1CNC(=O)C1CCCN1S(=O)(=O)c1cccc2cccnc12 (configuration not stated)	none
CCNC(=O)OCC(CC)NC(=O)OCC(C)C (configuration not stated)	none
O=C(CSc1nc2c(c(=O)[nH]1)CCC2)Nc1cccc(F)c1	none
Brc1ccc(OCc2ccccc2)c(CNCc2ccncc2)c1	TRPC4 inh -5
